Results reported in ChEMBL document CHEMBL4265867, “Affinity-based small fluorescent probe for NAD(P)H:quinone oxidoreductase 1 (NQO1). Design, synthesis and pharmacological evaluation” (Eur J Med Chem, 2017).
Calls of active or inactive are those of the source. The calls are words filed in the database; no cut-off is given here.

Key:
[1] = molecular target: T1, NAD(P)H dehydrogenase [quinone] 1 (Homo sapiens, UniProt P15559); assay: Inhibition of recombinant human NQO1 assessed as reduction in oxidation of NADPH to NADP+ using b-lap as substrate and NADPH in presence of 0.14% (w/v) BSA
[2] = molecular target: T1, NAD(P)H dehydrogenase [quinone] 1; assay: Binding affinity to recombinant human NQO1 by fluorescence polarization competition assay
Procedure, shortened: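 Fluorescence polarization was read at 485 nm excitation and 535 nm emission in HEPES buffer. Free-probe mP was first measured over a range of probe concentrations without protein. For competition, wells held varying probe concentrations with NQO1 added from a 100 nM solution. IC50 was taken from a plot of % inhibition against concentration.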

[3] = molecular target: T1, NAD(P)H dehydrogenase [quinone] 1; assay: Binding affinity to NQO1 in human A549 cells at 10 uM incubated for 10 mins by DAPI staining based fluorescence microscopy imaging; type: cell-based
Procedure, shortened: (§1)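 A549 cells were rinsed with serum-free medium. Probe, from a 10 mM DMSO stock diluted in serum-free medium, was applied at 10 or 50 μM for 10 min at 37 °C, then washed off. For the inhibition condition, 10 μM DIC was co-incubated with the probe under the same conditions. Nuclei were stained with DAPI and cells imaged by laser scanning confocal microscopy.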

[4] = molecular target: T1, NAD(P)H dehydrogenase [quinone] 1; assay: Binding affinity to NQO1 in human A549 cells at 50 uM incubated for 10 mins by DAPI staining based fluorescence microscopy imaging; type: cell-based; procedure, shortened: as §1
[5] = molecular target: T1, NAD(P)H dehydrogenase [quinone] 1; assay: Binding affinity to NQO1 in human A549 cells at 10 uM incubated for 10 mins in presence of 10 uM DIC by DAPI staining based fluorescence microscopy imaging; type: cell-based; procedure, shortened: as §1
[6] = molecular target: T1, NAD(P)H dehydrogenase [quinone] 1; assay: Binding affinity to NQO1 in human A549 cells at 50 uM incubated for 10 mins in presence of 10 uM DIC by DAPI staining based fluorescence microscopy imaging; type: cell-based; procedure, shortened: as §1

O=C1OC2(c3ccc(O)cc3Oc3cc(O)ccc32)c2ccc(NC(=S)NCCCCCCOc3ccc(/C=C/C(=O)c4c(O)c5ccccc5oc4=O)cc3)cc21 was tested, and the IC50 [1] was 980 nM, the EC50 [2] was 2950 nM and the Activity [3] was “Active”. For the same compound, the Activity [4] was “Active”, the Activity [5] was “inactive” and the Activity [6] was “inactive”.
